Source: PubChem BioAssay (The Scripps Research Institute Molecular Screening Center)
Sampled rows, rich in hits. Any-hit rate of the full collection: about 2.3%.
MsrA act – activates bovine MsrA enzyme | AID 602163 | activation, % at 10.6 µM | actives 0.3% (n = 360,000) | purified bovine MsrA, absorbance read-out; in the data active means activation above about 7.5%
MC4R antag cAMP – human MC4R antagonism in cAMP assay. P32245. MC4R-expressing cells, MTII-stimulated cAMP, LANCE TR-FRET. inhibition, % at 6.5 µM. actives 0.48% (n = 360,000). AID 540295;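 active means inhibition above its plate's cutoff, the mean of tested wells on that plate plus 3 SD, cut at about 29% in these data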
Target sequence (P32245 whole entry, looked up): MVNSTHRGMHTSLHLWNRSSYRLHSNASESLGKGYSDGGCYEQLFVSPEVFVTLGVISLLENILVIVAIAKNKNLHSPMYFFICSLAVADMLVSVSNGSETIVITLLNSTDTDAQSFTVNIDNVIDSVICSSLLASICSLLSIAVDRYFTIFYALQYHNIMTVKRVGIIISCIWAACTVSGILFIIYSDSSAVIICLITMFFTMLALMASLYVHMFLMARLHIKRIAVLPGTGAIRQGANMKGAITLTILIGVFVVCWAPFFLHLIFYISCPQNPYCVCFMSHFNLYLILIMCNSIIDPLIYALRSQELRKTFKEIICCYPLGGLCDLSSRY
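Assay system: human MC4R-expressing U2OS cells; reagent: Melanotan II stimulation of cells; dosing: 6.5 µM single dose; timing: compound 30 min, challenge 1 h, detection 1 h; signal: TR-FRET cAMP assay; replicates: one well per compound, no replicates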
MC4R ag barr – human MC4R agonism via beta-arrestin. P32245. U2OS MC4R beta-arrestin complementation, luminescence; percent of melanotan II response, DMSO zero. activation, % at 8.9 µM. actives 0.98% (n = 360,000);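 active means activation above a per-plate cutoff, the mean activation of sample wells on that plate plus 3 SD, cut at about 8% in these data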
MsrA inh – inhibitors of bovine MsrA | actives 0.75% (n = 360,000) | inhibition, % at 15.5 µM | purified bovine MsrA, absorbance read-out; in the data active means inhibition above about 4.5%
cAMP nonselect – U2OS forskolin cAMP inhibition counter-screen; shares compounds with MC4R antag cAMP; parental U2OS, LANCE TR-FRET; inhibition, % at 6.5 µM; actives 26% (n = 1,600); AID 602193;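 active means mean inhibition over triplicates above the low-control well mean plus 3 SD, set per campaign, cut at about 13% in these data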;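 further: signal is single emission at 671 nm which falls as cellular cAMP rises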
MC4R antag conf – human MC4R cAMP antagonism confirmation; AID 602195; MC4R-expressing cells, MTII-stimulated cAMP, TR-FRET; actives 27% (n = 1,600); inhibition, % at 6.5 µM; shares compounds with MC4R antag cAMP; in the data active means inhibition above about 29%
Large screens that a line does not name were inactive (follow-up assays come after a bar, where shown).

COC(=O)COc1ccc2cc(-c3ccccc3)c(=O)oc2c1	MC4R antag cAMP 39.6 | cAMP nonselect 24.0 | MC4R antag conf 55.8
COc1ccc(NC(=O)c2cc(-c3ccc(F)cc3OC)n[nH]2)c(OC)c1	MC4R antag cAMP 30.0 | cAMP nonselect inactive | MC4R antag conf inactive
Cc1cc(N2CCN(S(C)(=O)=O)C[C@H]2C)ccc1N1CCN(Cc2ccccc2)[C@H](C)C1	none (no result: MsrA act, MC4R antag cAMP, MC4R ag barr)
C/C(=N\Nc1nc(C)cc(C)n1)c1ccc(C)o1	none
O=C(CCCc1nc2ccccc2s1)Nc1ccccc1	none
CC(C)CN=CC1=C(O)c2ccccc2C1=O	none
Cc1ccc(NC(=O)C(=O)NCC2CCCO2)cc1C (stereo not drawn)	MC4R antag cAMP 36 | cAMP nonselect inactive | MC4R antag conf inactive
O=C(Nc1nc2ccccc2s1)c1ccc(F)cc1	none
COc1cccc(C=NNC(=O)C2CC2)c1	none
Cc1ccccc1C(=O)Nc1cccc(NC(=S)NC(=O)c2cccs2)c1	none
CCOC(=O)CNC(=O)CSc1nc2c(C)cccc2cc1CC	MC4R antag cAMP 33.8 | cAMP nonselect inactive | MC4R antag conf inactive
CCN(CC)c1cc(C)c(C#N)c2nc3ccccc3n12	none
COc1ccc(N2CCN(C(=O)c3ccc(COc4ccc5c(C)cc(=O)oc5c4)cc3)CC2)cc1	MC4R antag cAMP 31 | cAMP nonselect inactive | MC4R antag conf inactive
Cc1c(C(=O)NCc2c(F)cc(F)cc2F)oc2ccc(S(=O)(=O)N3CCOCC3)cc12	none
COC(=O)c1ccc2c(=O)n(Cc3ccco3)c(SCC(=O)Nc3ccccc3Cl)nc2c1	MC4R antag cAMP 29 | cAMP nonselect inactive | MC4R antag conf inactive
COC(=O)c1sc(-c2cccs2)cc1NC(=O)/C=C/C(=O)O	MC4R antag cAMP 31.7 | cAMP nonselect inactive | MC4R antag conf inactive
Cc1ccc(N2C(=O)c3cccc4c([N+](=O)[O-])ccc(c34)C2=O)c2cccnc12	none
Cc1nnsc1C(=O)N1CCCC1(C)C(=O)O (stereo not drawn)	none
CCOc1ccc2nc(NC(=O)c3ccc(C)o3)sc2c1	none
Cc1cccc(C)c1NC(=O)CCCSc1nnc(N)s1	MC4R antag cAMP 32.8 | cAMP nonselect inactive | MC4R antag conf inactive
COc1ccc(-c2cc(C(=O)N(C)CC(=O)Nc3cccc(F)c3)c3ccccc3n2)cc1OC	MC4R antag cAMP 30.2 | cAMP nonselect inactive | MC4R antag conf inactive
CC(=O)Nc1ccc(OCC(O)Cn2c(CO)nc3ccccc32)cc1 (stereo not drawn)	MC4R antag cAMP 32 | cAMP nonselect inactive | MC4R antag conf inactive
Cc1ccccc1CNC(=O)CN1C(=O)c2ccccc2S1(=O)=O	MC4R antag cAMP 29.2 | cAMP nonselect inactive | MC4R antag conf inactive
COc1ccc(C(C(=O)NC(C)(C)C)N(C(=O)CCC(=O)Nc2cc(C)on2)c2ccccc2F)cc1 (stereo not drawn)	MC4R antag cAMP 30.1 | cAMP nonselect inactive | MC4R antag conf inactive
CC(C)c1ccc(O)c(NC(=S)NC(=O)c2cccnc2)c1	none
COC(=O)CSc1nnc(-c2ccc(S(=O)(=O)N3CCCC3)cc2)o1	MC4R antag cAMP 34.0 | cAMP nonselect 14.3 | MC4R antag conf inactive
Cc1ccnc(NC(=O)COc2ccccc2[N+](=O)[O-])c1	none
CCN(CC)CCNC(=O)C1CCCCN1S(=O)(=O)c1cccc([N+](=O)[O-])c1 (stereo not drawn)	none
Cc1noc(C(=O)Nc2cccc(O)c2)c1Cl	MC4R antag cAMP 29.4 | cAMP nonselect inactive | MC4R antag conf inactive
COc1cc(=O)oc(CCC(C)O)c1C (stereo not drawn)	none
O=C(Nc1ccccc1Cl)c1c(F)c(F)c(F)c(F)c1F	MC4R antag cAMP 37 | cAMP nonselect 49 | MC4R antag conf 77
O=C(CCCc1nc2ccccc2s1)NCc1cccnc1	MC4R antag cAMP 29 | cAMP nonselect inactive | MC4R antag conf inactive
O=C1OCCC1Sc1nnnn1-c1ccc(Cl)cc1 (stereo not drawn)	MC4R antag cAMP 38 | cAMP nonselect 22 | MC4R antag conf 39
COC(=O)COc1ccc2cc(-c3ccc(OC)cc3)c(=O)oc2c1	MC4R antag cAMP 38.8 | cAMP nonselect 26.1 | MC4R antag conf 41.9
